Source: ChEMBL document CHEMBL4811251 (Eur J Med Chem, 2021)
Each block holds one molecule with its values, some of them ahead of it. Calls of active or inactive are those of the source. No cut-off for these calls is given here.

Tests used:
CDK8/Cyclin C = CDK8/Cyclin C (Homo sapiens, UniProt P49336); test: Inhibition of CDK8/Cyclin C (unknown origin) using RBER-CHKtide as substrate in presence of [33P]gammaATP incubated for 60 mins by microplate scintillation counter analysis
MV4-11 = test: Antiproliferative activity against human MV4-11 cells assessed as growth inhibition after 72 hrs by resazurin assay; assay type: functional
Outline: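 MV4-11 cells kept at 37 °C with 5% CO2 in ATCC-recommended medium plus 10% FBS. In-house resazurin viability assay after 72 h exposure. GI50 reported as mean ± standard deviation from at least two replicates.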

[1] = AUC in BALB/c mouse at 2 mg/kg, iv measured upto 24 hrs by LC/MS/MS analysis; assay type: ADME, organism-based; parameters: route intravenous, dose 2 mg/kg, time <=24; conditions: in vivo
[2] = Half life in Sprague-Dawley rat at 20 mg/kg, po measured upto 24 hrs by LC/MS/MS analysis; assay type: ADME, organism-based; conditions: in vivo
[3] = Half life in BALB/c mouse at 2 mg/kg, iv measured upto 24 hrs by LC/MS/MS analysis; assay type: ADME, organism-based; conditions: in vivo
[4] = Clearance in Sprague-Dawley rat at 5 mg/kg, iv measured upto 24 hrs by LC/MS/MS analysis; assay type: ADME, organism-based; conditions: in vivo
[5] = Oral bioavailability in Sprague-Dawley rat at 20 mg/kg measured upto 24 hrs by LC/MS/MS analysis; assay type: ADME, organism-based; conditions: in vivo
[6] = Cmax in BALB/c mouse at 10 mg/kg, po measured upto 24 hrs by LC/MS/MS analysis; assay type: ADME, organism-based; parameters: route oral, dose 10 mg/kg, time <=24; conditions: in vivo
[7] = Tmax in Sprague-Dawley rat at 5 mg/kg, iv measured upto 24 hrs by LC/MS/MS analysis; assay type: ADME, organism-based; conditions: in vivo
[8] = Cmax in Sprague-Dawley rat at 20 mg/kg, po measured upto 24 hrs by LC/MS/MS analysis; assay type: ADME, organism-based; parameters: route oral, dose 20 mg/kg, time <=24; conditions: in vivo
[9] = Cmax in Sprague-Dawley rat at 5 mg/kg, iv measured upto 24 hrs by LC/MS/MS analysis; assay type: ADME, organism-based; parameters: route intravenous, dose 5 mg/kg, time <=24; conditions: in vivo
[10] = Volume of distribution at steady state in BALB/c mouse at 2 mg/kg, iv measured upto 24 hrs by LC/MS/MS analysis; assay type: ADME, organism-based; conditions: in vivo, read-out: Vdss
[11] = Tmax in BALB/c mouse at 10 mg/kg, po measured upto 24 hrs by LC/MS/MS analysis; assay type: ADME, organism-based; conditions: in vivo
[12] = Tmax in Sprague-Dawley rat at 20 mg/kg, po measured upto 24 hrs by LC/MS/MS analysis; assay type: ADME, organism-based; conditions: in vivo
[13] = Half life in Sprague-Dawley rat at 5 mg/kg, iv measured upto 24 hrs by LC/MS/MS analysis; assay type: ADME, organism-based; conditions: in vivo
[14] = Oral bioavailability in BALB/c mouse at 10 mg/kg measured upto 24 hrs by LC/MS/MS analysis; assay type: ADME, organism-based; conditions: in vivo
[15] = Clearance in BALB/c mouse at 2 mg/kg, iv measured upto 24 hrs by LC/MS/MS analysis; assay type: ADME, organism-based; conditions: in vivo
[16] = AUC in BALB/c mouse at 10 mg/kg, po measured upto 24 hrs by LC/MS/MS analysis; assay type: ADME, organism-based; parameters: route oral, dose 10 mg/kg, time <=24; conditions: in vivo
[17] = AUC in Sprague-Dawley rat at 20 mg/kg, po measured upto 24 hrs by LC/MS/MS analysis; assay type: ADME, organism-based; parameters: route oral, dose 20 mg/kg, time <=24; conditions: in vivo
[18] = Half life in BALB/c mouse at 10 mg/kg, po measured upto 24 hrs by LC/MS/MS analysis; assay type: ADME, organism-based; conditions: in vivo
[19] = Tmax in BALB/c mouse at 2 mg/kg, iv measured upto 24 hrs by LC/MS/MS analysis; assay type: ADME, organism-based; conditions: in vivo
[20] = Volume of distribution at steady state in Sprague-Dawley rat at 5 mg/kg, iv measured upto 24 hrs by LC/MS/MS analysis; assay type: ADME, organism-based; conditions: in vivo, read-out: Vdss
[21] = Cmax in BALB/c mouse at 2 mg/kg, iv measured upto 24 hrs by LC/MS/MS analysis; assay type: ADME, organism-based; parameters: route intravenous, dose 2 mg/kg, time <=24; conditions: in vivo
[22] = AUC in Sprague-Dawley rat at 5 mg/kg, iv measured upto 24 hrs by LC/MS/MS analysis; assay type: ADME, organism-based; parameters: route intravenous, dose 5 mg/kg, time <=24; conditions: in vivo
[23] = biological target: Cyclin-dependent kinase 1/cyclin B1 (Homo sapiens) (UniProt P06493+P14635); test: Inhibition of CDK1/Cyclin B (unknown origin) assessed as residual activity at 1 uM relative to control; assay type: protein-complex assay
[24] = biological target: Protein kinase C theta (Homo sapiens) (UniProt Q04759); test: Inhibition of PKC theta (unknown origin) assessed as residual activity at 1 uM relative to control
[25] = biological target: Glycogen synthase kinase-3 beta (Homo sapiens) (UniProt P49841); test: Inhibition of GSK3beta (unknown origin) assessed as residual activity at 1 uM relative to control
[26] = biological target: Glycogen synthase kinase-3 alpha (Homo sapiens) (UniProt P49840); test: Inhibition of GSK3alpha (unknown origin) assessed as residual activity at 1 uM relative to control
[27] = biological target: CDK9/cyclin T1 (Homo sapiens) (UniProt O60563+P50750); test: Inhibition of CDK9/Cyclin T1 (unknown origin) assessed as residual activity at 1 uM relative to control; assay type: protein-complex assay

Sequence of CDK8/Cyclin C (P49336 whole entry): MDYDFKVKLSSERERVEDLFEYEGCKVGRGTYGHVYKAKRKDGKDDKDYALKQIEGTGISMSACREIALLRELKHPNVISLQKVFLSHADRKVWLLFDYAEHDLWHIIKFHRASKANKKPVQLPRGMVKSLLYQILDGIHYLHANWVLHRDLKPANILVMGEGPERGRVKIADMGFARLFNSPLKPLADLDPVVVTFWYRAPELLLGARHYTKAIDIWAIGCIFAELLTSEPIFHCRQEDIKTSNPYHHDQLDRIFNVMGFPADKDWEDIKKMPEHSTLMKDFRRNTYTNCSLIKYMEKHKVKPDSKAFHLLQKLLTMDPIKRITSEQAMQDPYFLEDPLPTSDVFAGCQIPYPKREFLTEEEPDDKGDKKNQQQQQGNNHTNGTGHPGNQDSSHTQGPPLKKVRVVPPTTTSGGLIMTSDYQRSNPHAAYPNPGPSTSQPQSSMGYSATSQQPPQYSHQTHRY
Sequence of CDK8/Cyclin C (P24863 whole entry, further chain): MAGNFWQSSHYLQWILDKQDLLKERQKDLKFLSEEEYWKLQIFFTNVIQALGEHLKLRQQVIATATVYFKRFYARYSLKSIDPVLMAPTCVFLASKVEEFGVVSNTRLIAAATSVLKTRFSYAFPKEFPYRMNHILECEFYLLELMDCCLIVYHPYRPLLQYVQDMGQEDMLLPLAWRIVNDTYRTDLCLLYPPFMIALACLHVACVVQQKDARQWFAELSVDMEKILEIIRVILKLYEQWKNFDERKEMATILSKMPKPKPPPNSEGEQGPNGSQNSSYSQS
Sequence of Cyclin-dependent kinase 1/cyclin B1 (Homo sapiens) (P06493 whole entry, looked up): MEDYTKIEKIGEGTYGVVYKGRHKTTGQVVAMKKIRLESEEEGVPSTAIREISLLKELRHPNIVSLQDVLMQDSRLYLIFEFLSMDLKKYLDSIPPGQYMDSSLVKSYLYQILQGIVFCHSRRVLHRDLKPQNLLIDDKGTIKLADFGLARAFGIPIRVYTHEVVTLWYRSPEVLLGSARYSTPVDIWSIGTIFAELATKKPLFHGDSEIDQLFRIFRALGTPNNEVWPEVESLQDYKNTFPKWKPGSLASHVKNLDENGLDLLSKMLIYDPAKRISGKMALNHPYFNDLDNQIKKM
Sequence of Cyclin-dependent kinase 1/cyclin B1 (Homo sapiens) (P14635 whole entry, looked up): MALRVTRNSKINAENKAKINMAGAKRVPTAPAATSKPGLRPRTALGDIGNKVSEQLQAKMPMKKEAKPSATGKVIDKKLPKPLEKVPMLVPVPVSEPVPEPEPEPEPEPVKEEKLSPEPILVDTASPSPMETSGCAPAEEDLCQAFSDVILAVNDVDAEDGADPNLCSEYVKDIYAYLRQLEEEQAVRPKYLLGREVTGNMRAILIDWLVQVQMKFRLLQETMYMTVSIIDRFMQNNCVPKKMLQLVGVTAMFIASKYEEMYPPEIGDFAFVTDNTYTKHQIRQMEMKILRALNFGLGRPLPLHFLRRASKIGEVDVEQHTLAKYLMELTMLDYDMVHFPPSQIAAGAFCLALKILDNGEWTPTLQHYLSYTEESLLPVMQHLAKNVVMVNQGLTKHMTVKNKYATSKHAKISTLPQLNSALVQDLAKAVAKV
Sequence of Protein kinase C theta (Homo sapiens) (Q04759 whole entry, looked up): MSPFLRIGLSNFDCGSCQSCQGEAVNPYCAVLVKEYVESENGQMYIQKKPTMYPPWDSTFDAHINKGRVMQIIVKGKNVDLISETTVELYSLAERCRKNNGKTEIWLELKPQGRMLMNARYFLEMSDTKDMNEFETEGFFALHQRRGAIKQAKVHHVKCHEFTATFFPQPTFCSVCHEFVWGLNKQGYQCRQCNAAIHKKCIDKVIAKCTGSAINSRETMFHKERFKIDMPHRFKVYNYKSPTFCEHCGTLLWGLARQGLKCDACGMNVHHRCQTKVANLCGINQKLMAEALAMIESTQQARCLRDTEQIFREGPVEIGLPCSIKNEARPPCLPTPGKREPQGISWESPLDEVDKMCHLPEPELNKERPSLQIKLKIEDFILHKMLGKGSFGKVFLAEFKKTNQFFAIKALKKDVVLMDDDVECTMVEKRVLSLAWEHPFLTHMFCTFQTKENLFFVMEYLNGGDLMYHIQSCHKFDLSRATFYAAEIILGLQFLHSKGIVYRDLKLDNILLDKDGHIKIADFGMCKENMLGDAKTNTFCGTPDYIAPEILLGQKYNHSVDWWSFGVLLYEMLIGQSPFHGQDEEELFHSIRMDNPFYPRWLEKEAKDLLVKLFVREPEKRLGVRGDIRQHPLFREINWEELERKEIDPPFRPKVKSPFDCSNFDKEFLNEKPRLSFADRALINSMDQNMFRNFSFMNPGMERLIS
Sequence of Glycogen synthase kinase-3 alpha (Homo sapiens) (P49840 2-483 limits assumed): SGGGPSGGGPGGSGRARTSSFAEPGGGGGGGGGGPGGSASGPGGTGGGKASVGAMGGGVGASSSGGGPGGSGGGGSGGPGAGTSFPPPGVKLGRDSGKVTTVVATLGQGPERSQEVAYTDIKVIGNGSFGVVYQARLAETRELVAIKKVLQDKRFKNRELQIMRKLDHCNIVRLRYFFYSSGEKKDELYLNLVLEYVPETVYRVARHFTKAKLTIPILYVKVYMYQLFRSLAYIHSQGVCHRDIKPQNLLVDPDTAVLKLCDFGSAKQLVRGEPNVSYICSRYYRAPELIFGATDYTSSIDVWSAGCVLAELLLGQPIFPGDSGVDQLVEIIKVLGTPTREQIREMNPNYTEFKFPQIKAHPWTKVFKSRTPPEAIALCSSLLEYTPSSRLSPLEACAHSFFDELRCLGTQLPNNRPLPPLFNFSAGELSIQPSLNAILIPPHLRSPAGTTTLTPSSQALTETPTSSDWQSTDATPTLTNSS
Sequence of Glycogen synthase kinase-3 beta (Homo sapiens) (P49841 whole entry, looked up): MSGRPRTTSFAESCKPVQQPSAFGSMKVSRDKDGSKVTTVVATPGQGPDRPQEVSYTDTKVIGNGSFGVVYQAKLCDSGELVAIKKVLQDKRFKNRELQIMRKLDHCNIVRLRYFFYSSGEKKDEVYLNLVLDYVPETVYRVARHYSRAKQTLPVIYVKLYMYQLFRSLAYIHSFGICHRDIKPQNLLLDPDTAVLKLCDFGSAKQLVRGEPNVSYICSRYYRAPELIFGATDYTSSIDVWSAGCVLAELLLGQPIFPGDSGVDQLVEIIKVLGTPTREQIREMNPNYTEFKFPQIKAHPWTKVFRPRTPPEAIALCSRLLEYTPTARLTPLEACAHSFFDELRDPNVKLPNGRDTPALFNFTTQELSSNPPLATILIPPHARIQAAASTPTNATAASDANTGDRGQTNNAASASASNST

SMILES: O=C1NCCC12CCN(c1c(Cl)cncc1-c1cn[nH]c1)CC2
- Ki (CDK8/Cyclin C): 0.254 µM
- GI50 (MV4-11): 8.52 µM

SMILES: O=C1NCCC12CCN(c1c(Cl)cncc1-c1ccc(CN3CCCCC3)s1)CC2
- Ki (CDK8/Cyclin C): 0.106 µM
- GI50 (MV4-11): 4.01 µM

SMILES: Cc1ccc(-c2cncc(Cl)c2N2CCC3(CCNC3=O)CC2)o1
- Ki (CDK8/Cyclin C): 0.022 µM
- GI50 (MV4-11): 4.95 µM

SMILES: CC(=O)c1sccc1-c1cncc(Cl)c1N1CCC2(CCNC2=O)CC1
- Ki (CDK8/Cyclin C): 4.66 µM
- GI50 (MV4-11): > 100 µM

SMILES: O=C1NCCC12CCN(c1c(Cl)cncc1-c1cc[nH]c1)CC2
- Ki (CDK8/Cyclin C): 0.014 µM
- GI50 (MV4-11): 1.05 µM

SMILES: O=C1NCCC12CCN(c1c(Cl)cncc1-c1ccco1)CC2
- Ki (CDK8/Cyclin C): 0.026 µM
- GI50 (MV4-11): 0.94 µM

SMILES: Cc1ccsc1-c1cncc(Cl)c1N1CCC2(CCNC2=O)CC1
- Ki (CDK8/Cyclin C): 0.008 µM
- GI50 (MV4-11): 0.91 µM

SMILES: Cc1cc(-c2cncc(Cl)c2N2CCC3(CCNC3=O)CC2)sc1C=O
- Ki (CDK8/Cyclin C): 0.119 µM
- GI50 (MV4-11): 2.53 µM

SMILES: O=Cc1sccc1-c1cncc(Cl)c1N1CCC2(CCNC2=O)CC1
- Ki (CDK8/Cyclin C): 1.75 µM
- GI50 (MV4-11): 28.7 µM

SMILES: CCOCOCc1ccc(-c2cncc(Cl)c2N2CCC3(CCNC3=O)CC2)o1
- Ki (CDK8/Cyclin C): 0.036 µM
- GI50 (MV4-11): 2.97 µM

SMILES: O=C1NCCC12CCN(c1c(Cl)cncc1-c1ccc(-c3ccccc3)s1)CC2
- Activity [23]: inactive
- Activity [24]: inactive
- Ki (CDK8/Cyclin C): 0.005 µM
- Activity [25]: 74%
- GI50 (MV4-11): 0.96 µM
- Activity [26]: 62%
- Activity [27]: inactive

SMILES: Cn1cccc1-c1cncc(Cl)c1N1CCC2(CCNC2=O)CC1
- Ki (CDK8/Cyclin C): 0.03 µM
- GI50 (MV4-11): 0.9 µM

SMILES: CC(C)(C)OC(=O)N1CCN(Cc2ccc(-c3cncc(Cl)c3N3CCC4(CCNC4=O)CC3)s2)CC1
- Ki (CDK8/Cyclin C): 0.046 µM
- GI50 (MV4-11): 5.15 µM

SMILES: Cn1cc(-c2cncc(Cl)c2N2CCC3(CCNC3=O)CC2)cn1
- Ki (CDK8/Cyclin C): 0.23 µM
- GI50 (MV4-11): 5.53 µM

SMILES: O=C1NCCC12CCN(c1c(Cl)cncc1-c1cnn(C(F)F)c1)CC2
- Ki (CDK8/Cyclin C): 0.093 µM
- GI50 (MV4-11): 6.14 µM

SMILES: O=Cc1cscc1-c1cncc(Cl)c1N1CCC2(CCNC2=O)CC1
- Ki (CDK8/Cyclin C): 0.845 µM
- GI50 (MV4-11): 27.1 µM

SMILES: O=C1NCCC12CCN(c1c(Cl)cncc1-c1ccc(CN3CCCC3)s1)CC2
- Ki (CDK8/Cyclin C): 0.132 µM
- GI50 (MV4-11): 3.37 µM

SMILES: O=Cc1cc(-c2cncc(Cl)c2N2CCC3(CCNC3=O)CC2)co1
- Ki (CDK8/Cyclin C): 0.185 µM
- GI50 (MV4-11): 5.15 µM

SMILES: CC(=O)c1ccc(-c2cncc(Cl)c2N2CCC3(CCNC3=O)CC2)s1
- Ki (CDK8/Cyclin C): 0.066 µM
- GI50 (MV4-11): 1.44 µM

SMILES: O=Cc1ccc(-c2cncc(Cl)c2N2CCC3(CCNC3=O)CC2)o1
- Ki (CDK8/Cyclin C): 0.082 µM
- GI50 (MV4-11): 5.19 µM

SMILES: O=C1NCCC12CCN(c1c(Cl)cncc1-c1ccc(CN3CCOCC3)s1)CC2
- Ki (CDK8/Cyclin C): 0.032 µM
- GI50 (MV4-11): 2.96 µM

These reach a lower GI50 (MV4-11). Values come first.

- Ki (CDK8/Cyclin C): 0.042 µM
- GI50 (MV4-11): 0.75 µM
SMILES: O=C1NCCC12CCN(c1c(Cl)cncc1-c1ccoc1)CC2

- Ki (CDK8/Cyclin C): 0.052 µM
- GI50 (MV4-11): 0.73 µM
SMILES: O=Cc1cc(-c2cncc(Cl)c2N2CCC3(CCNC3=O)CC2)cs1

- AUC at 24 h [1]: 2.4 µM·h
- half-life [2]: 10.1 h
- half-life [3]: 0.88 h
- clearance [4]: 0.79 L/h/kg
- bioavailability [5]: 26%
- Cmax [6]: 1.68 µM
- Tmax [7]: 9 min
- Cmax [8]: 1.35 µM
- Cmax [9]: 11.1 µM
- Vd [10]: 1.6 L/kg
- Ki (CDK8/Cyclin C): 0.007 µM
- Tmax [11]: 0.18 h
- Tmax [12]: 5 h
- half-life [13]: 4.41 h
- bioavailability [14]: 28%
- clearance [15]: 2 L/h/kg
- AUC at 24 h [16]: 3.4 µM·h
- AUC at 24 h [17]: 19.5 µM·h
- half-life [18]: 1.67 h
- GI50 (MV4-11): 0.16 µM
- Tmax [19]: 3 min
- Vd [20]: 1.32 L/kg
- Cmax [21]: 4.96 µM
- AUC at 24 h [22]: 18.4 µM·h
SMILES: Nc1ncc(-c2cc3ccccc3s2)c(N2CCC3(CCNC3=O)CC2)c1Cl

- Ki (CDK8/Cyclin C): 0.067 µM
- GI50 (MV4-11): 0.75 µM
SMILES: O=Cc1ccc(-c2cncc(Cl)c2N2CCC3(CCNC3=O)CC2)s1

- Ki (CDK8/Cyclin C): 0.01 µM
- GI50 (MV4-11): 0.65 µM
SMILES: Cc1csc(-c2cncc(Cl)c2N2CCC3(CCNC3=O)CC2)c1

- Ki (CDK8/Cyclin C): 0.014 µM
- GI50 (MV4-11): 0.56 µM
SMILES: O=C1NCCC12CCN(c1c(Cl)cncc1-c1ccc(Cl)s1)CC2

- Ki (CDK8/Cyclin C): 0.01 µM
- GI50 (MV4-11): 0.48 µM
SMILES: O=C1NCCC12CCN(c1c(Cl)cncc1-c1cccs1)CC2

- Ki (CDK8/Cyclin C): 0.018 µM
- GI50 (MV4-11): 0.19 µM
SMILES: O=C1NCCC12CCN(c1c(Cl)cncc1-c1ccsc1)CC2

- Ki (CDK8/Cyclin C): 0.01 µM
- GI50 (MV4-11): 0.65 µM
SMILES: Cc1ccc(-c2cncc(Cl)c2N2CCC3(CCNC3=O)CC2)s1

- GI50 (MV4-11): 0.05 µM
SMILES: Cn1ncc2cc(-c3cnc(N)c(Cl)c3N3CCC4(CCNC4=O)CC3)ccc21
